In ChEMBL document CHEMBL3044971, “Dialkoxybenzene and dialkoxyallylbenzene feeding and oviposition deterrents against the cabbage looper, Trichoplusia ni: potential insect behavior control agents” (J Agric Food Chem, 2010) one finds Activity, mortality and DC50 data, which are given here for 35 compounds.

One may read the mortality as the percentage killed. Lower therefore signals more survivors.

Data set [1] relates to Trichoplusia ni. As to the kind of experiment: Feeding deterrent activity against freshly molted third-instar larval stage of Trichoplusia ni (cabbage looper) in compound pretreated cabbage leaves at 50 ug/cm2 after 3 to 5 hr by leaf disk choice bioassay. It counts as functional. In outline:
(§1)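 Leaf-disk choice test on greenhouse cabbage (Stonehead) leaves from 5-6-week plants. Freshly molted third-instar T. ni from a diet-reared colony (>50 generations) were starved 4-5 h. One disk had 10 μL test solution painted on each side, the other carrier solvent only. There were 25 larvae per treatment. Run ended at ~50% control disk eaten (3-5 h). Deterrence = (C−T)/(C+T)×100 from consumed areas.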

The test system of data set [2] is Trichoplusia ni. The note with it: in vivo, 24 h.
In data set [3] the test system is Trichoplusia ni. As to the kind of experiment: Feeding deterrent activity against freshly molted third-instar larval stage of Trichoplusia ni (cabbage looper) in compound pretreated cabbage leaves after 3 to 5 hr by leaf disk choice bioassay. Format: functional, organism-based. In outline:
as §1

The subject of data set [4] is Trichoplusia ni. As to the kind of experiment: Oviposition deterrent activity against adult female Trichoplusia ni (cabbage looper) moths introduced along with male moths into oviposition cage containing compound pretreated cabbage leaves assessed as eggs laying on the leaf disks at 0.25% after 48 hr. It counts as functional. In outline: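 Choice test: one male and one female moth were caged with a control and a treated cabbage leaf (~100-110 cm²). Each side was sprayed with 0.5 mL MeOH or methanolic test solution at 0.25%. Values are mean ± SE, N = 35-40.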

Regarding `C=CCOc1ccc(OCCCC)cc1CC=C`, the Activity in the data set with Trichoplusia ni [1] was 29%. Consider `C=CCc1cccc(OC)c1OCCCC`, for which the Activity in the data set with Trichoplusia ni [1] was 6%. In the data set with Trichoplusia ni [2], the mortality is 1%. As to `C=CCc1ccc(O)c(OC)c1` [EUGENOL], the DC50 in the data set on Trichoplusia ni [3] was determined as 56 microg/cm2. Besides, in the data set with Trichoplusia ni [1], the Activity is 44%. Further, the mortality in the data set on Trichoplusia ni [2] is given as 30%. Turning to `C=CCOc1ccc(OC)cc1CC=C`, the Activity in the data set on Trichoplusia ni [1] amounted to 29%. As for `C=CCc1cc(OCCC(C)C)ccc1OCCCC`, the results for the Activity in the data set on Trichoplusia ni [4] and with Trichoplusia ni [1] were -14% and 23%, respectively. For `C=CCOc1ccc(OCCC(C)C)cc1CC=C`, the Activity in the data set on Trichoplusia ni [1] is recorded as 29%.

With `C=CCOc1ccc(OCCC(C)C)cc1` [1-allyloxy-4-isopentoxybenzene], the Activity in the data set on Trichoplusia ni [4] was -25%. In the case of `C=CCc1cccc(OCCC(C)C)c1OCCC`, the Activity in the data set with Trichoplusia ni [1] is listed as 31%. The same compound registered a mortality in the data set on Trichoplusia ni [2] of 47%. As to `C=CCc1cc(OC)ccc1OCCCC`, the Activity is recorded as -14% in the data set with Trichoplusia ni [4] and 23% with Trichoplusia ni [1]. Consider `C=CCOc1c(CC=C)cccc1OCC`, for which the Activity in the data set with Trichoplusia ni [1] is 22%. The compound also gave a mortality in the data set with Trichoplusia ni [2] of 7%. In the case of `C=CCOc1ccccc1OCCC(C)C`, the Activity with Trichoplusia ni [4] was 26%. Turning to `C=CCc1cc(OCC)ccc1OCCCC`, the Activity is on record as -14% with Trichoplusia ni [4] and 23% with Trichoplusia ni [1]. In the case of `C=CCc1cccc(OCCCC)c1OCCC`, the Activity in the data set on Trichoplusia ni [1] was found to be 31%. For the same compound, the mortality with Trichoplusia ni [2] is listed as 47%. Regarding `C=CCOc1ccc(OCCC)cc1CC=C`, the Activity in the data set on Trichoplusia ni [1] came out at 29%. As to `C=CCOc1c(CC=C)cccc1OCCC(C)C`, the Activity in the data set with Trichoplusia ni [1] is 22%. Also, the mortality in the data set on Trichoplusia ni [2] worked out at 7%. For the compound `C=CCc1cccc(OCCCC)c1OCCCC`, the Activity with Trichoplusia ni [1] is given as 6%. In addition, the mortality in the data set with Trichoplusia ni [2] came to 1%. As to `C=CCOc1ccc(OCC)cc1CC=C`, the Activity in the data set on Trichoplusia ni [1] came out at 29%. As to `C=CCc1cccc(OC)c1OCCC(C)C`, the Activity in the data set with Trichoplusia ni [1] worked out at 22%. Further, in the data set with Trichoplusia ni [2], the mortality amounted to 7%.

Consider `C=CCc1cc(OCCCC)ccc1OCCCC`, for which the figures for the Activity in the data set with Trichoplusia ni [4] and in the data set on Trichoplusia ni [1] were -14% and 23%, respectively. On to `C=CCc1cccc(OCC)c1OCCC(C)C`, for which the Activity in the data set on Trichoplusia ni [1] is given as 22%. Also, the mortality in the data set with Trichoplusia ni [2] came to 7%.

As to `C=CCc1cccc(OCCCC)c1OCCC(C)C`, in the data set with Trichoplusia ni [1], the Activity is on record as 22%. The mortality with Trichoplusia ni [2] amounted to 7%. In the same order, the values of `C=CCc1cccc(OCCC(C)C)c1OCCC(C)C` are 22% and 7%.

For the compound `C=CCc1cccc(OCCC)c1OCCC`, the Activity in the data set on Trichoplusia ni [1] came to 31%. In the data set with Trichoplusia ni [2], this compound came in with a mortality of 47%. As to `C=CCOc1c(CC=C)cccc1OCCC`, in the data set with Trichoplusia ni [1], the Activity is given as 22%. The same compound came in with a mortality in the data set on Trichoplusia ni [2] of 7%.

For `C=CCc1cc(OCCC)ccc1OCCCC`, the values for the Activity in the data set on Trichoplusia ni [4] and in the data set on Trichoplusia ni [1] were -14% and 23%, respectively.

Take `C=CCOc1cccc(OCCC(C)C)c1`: the Activity with Trichoplusia ni [4] turned out to be 10%. Turning to `C=CCc1cccc(OCCC)c1OCCCC`, the Activity in the data set on Trichoplusia ni [1] is 6%. In the data set with Trichoplusia ni [2], this compound yielded a mortality of 1%.

In the case of `C=CCOc1c(CC=C)cccc1OCCCC`, the Activity with Trichoplusia ni [1] is 22%. The compound also came in with a mortality with Trichoplusia ni [2] of 7%.

Turning to `C=CCc1cccc(OCC)c1OCCC`, the Activity in the data set with Trichoplusia ni [1] was 31%. This compound also showed a mortality in the data set with Trichoplusia ni [2] of 47%. As to `C=CCc1cccc(OCCC)c1OCCC(C)C`, in the data set with Trichoplusia ni [1], the Activity stood at 22%. Also, the mortality with Trichoplusia ni [2] was found to be 7%. In the case of `C=CCc1cccc(OCCC(C)C)c1OCCCC`, the Activity in the data set with Trichoplusia ni [1] came out at 6%. For the same compound, the mortality with Trichoplusia ni [2] was 1%. For the compound `C=CCOc1cccc(O)c1` [3-(ALLYLOXY)PHENOL], the Activity with Trichoplusia ni [4] amounted to 5%; in the data set with Trichoplusia ni [1], 36%. For the compound `C=CCOc1c(CC=C)cccc1OC`, in the data set on Trichoplusia ni [1], the Activity came out at 22%. Further, in the data set with Trichoplusia ni [2], the mortality was 7%. In the same order, the values of `C=CCc1cccc(OCC)c1OCCCC` are 6% and 1%. In the same order, the values of `C=CCc1cccc(OC)c1OCCC` are 31% and 47%.
